# Laboratory results taken from ChEMBL document CHEMBL4477182, “Evaluation of the Intestinal Absorption Mechanism of Casearin X in Caco-2 Cells with Modified Carboxylesterase Activity” (J Nat Prod, 2016).
# What was measured:
# [1] = Cytotoxicity against human Caco2 cells assessed as cell viability at 1 uM after 5 hrs by MTT assay relative to control; type: cell-based; conditions: Caco-2 cells, read-out: Activity
# Summary of the method: (§1)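 Caco-2 cells (passage 60−65) seeded at 1.14 × 10^5 cells/cm2, grown 24 h, then exposed in transport buffer (pH 7.4) to 1, 2, 3, 4, 5 and 10 μM for 5 h at 37 °C, 8% CO2. After a DPBS wash, MTT was added for 2 h. A 1% DMSO blank gave background. n = 18; ANOVA with Bonferroni test.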
# [2] = Cytotoxicity against human Caco2 cells assessed as cell viability at 2 uM after 5 hrs by MTT assay relative to control; type: cell-based; conditions: Caco-2 cells, read-out: Activity; summary of the method: as §1
# Caco-2 = assay: Cytotoxicity against human Caco2 cells assessed as reduction in cell viability after 5 hrs by MTT assay; type: cell-based; conditions: caco-2, 5 h; summary of the method: as §1
# [3] = Permeability from apical to basolateral side in human Caco2 cells assessed as drug recovery at 2 uM after 10 mins in absence of CES inhibitor BNPP by LC-MS method; type: ADME, cell-based; conditions: Caco-2, read-out: Drug recovery
# Summary of the method: (§2)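 Caco-2 monolayers grown 19−21 days on Transwell inserts. Pretreated 40 min at 37 °C with 200 μM BNPP in HBSS on both sides, or sham HBSS, then 40 min DMEM washout. Monolayers with TEER >250 Ω cm2 were dosed at 2 μM (1% DMSO) on the donor side; basolateral buffer had 4% FBS. Shaken at 37 °C. Buffer, cell and plastic extracts at 10, 60 and 120 min were measured by LC-MS for total recovery; mean(SD), n = 3.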
# [4] = Permeability from apical to basolateral side in human Caco2 cells assessed as drug recovery at 2 uM after 60 mins in absence of CES inhibitor BNPP by LC-MS method; type: ADME, cell-based; conditions: Caco-2, read-out: Drug recovery; summary of the method: as §2
# [5] = Permeability from apical to basolateral side in human Caco2 cells assessed as drug recovery at 2 uM after 120 mins in absence of CES inhibitor BNPP by LC-MS method; type: ADME, cell-based; conditions: Caco-2, read-out: Drug recovery; summary of the method: as §2
# [6] = Permeability from apical to basolateral side in human Caco2 cells assessed as drug recovery at 2 uM after 10 mins in presence of CES inhibitor BNPP by LC-MS method; type: ADME, cell-based; conditions: Caco-2, with BNPP (CES inhibitor), concentration not stated, read-out: Drug recovery; summary of the method: as §2
# [7] = Permeability from apical to basolateral side in human Caco2 cells assessed as drug recovery at 2 uM after 60 mins in presence of CES inhibitor BNPP by LC-MS method; type: ADME, cell-based; conditions: Caco-2, with BNPP (CES inhibitor), concentration not stated, read-out: Drug recovery; summary of the method: as §2
# [8] = Permeability from apical to basolateral side in human Caco2 cells assessed as drug recovery at 2 uM after 120 mins in presence of CES inhibitor BNPP by LC-MS method; type: ADME, cell-based; conditions: Caco-2, with BNPP (CES inhibitor), concentration not stated, read-out: Drug recovery; summary of the method: as §2
# [9] = Permeability from basolateral to apical side in human Caco2 cells assessed as drug recovery at 2 uM after 10 mins in absence of CES inhibitor BNPP by LC-MS method; type: ADME, cell-based; conditions: Caco-2, read-out: Drug recovery; summary of the method: as §2
# [10] = Permeability from basolateral to apical side in human Caco2 cells assessed as drug recovery at 2 uM after 60 mins in absence of CES inhibitor BNPP by LC-MS method; type: ADME, cell-based; conditions: Caco-2, read-out: Drug recovery; summary of the method: as §2
# [11] = Permeability from basolateral to apical side in human Caco2 cells assessed as drug recovery at 2 uM after 120 mins in absence of CES inhibitor BNPP by LC-MS method; type: ADME, cell-based; conditions: Caco-2, read-out: Drug recovery; summary of the method: as §2
# [12] = Permeability from basolateral to apical side in human Caco2 cells assessed as drug recovery at 2 uM after 10 mins in presence of CES inhibitor BNPP by LC-MS method; type: ADME, cell-based; conditions: Caco-2, with BNPP (CES inhibitor), concentration not stated, read-out: Drug recovery; summary of the method: as §2
# [13] = Permeability from basolateral to apical side in human Caco2 cells assessed as drug recovery at 2 uM after 60 mins in presence of CES inhibitor BNPP by LC-MS method; type: ADME, cell-based; conditions: Caco-2, with BNPP (CES inhibitor), concentration not stated, read-out: Drug recovery; summary of the method: as §2
# [14] = Permeability from basolateral to apical side in human Caco2 cells assessed as drug recovery at 2 uM after 120 mins in presence of CES inhibitor BNPP by LC-MS method; type: ADME, cell-based; conditions: Caco-2, with BNPP (CES inhibitor), concentration not stated, read-out: Drug recovery; summary of the method: as §2
# CE2 (cocaine esterase) [15] = target: T1, CE2 (cocaine esterase) (Homo sapiens, UniProt O00748); assay: Drug metabolism assessed as human CE2-mediated compound hydrolysis at 1 uM incubated for 30 mins measured every 5 mins by LC-MS analysis; type: ADME; conditions: human CE2 enzyme, read-out: Drug metabolism
# T1 sequence (O00748 whole entry): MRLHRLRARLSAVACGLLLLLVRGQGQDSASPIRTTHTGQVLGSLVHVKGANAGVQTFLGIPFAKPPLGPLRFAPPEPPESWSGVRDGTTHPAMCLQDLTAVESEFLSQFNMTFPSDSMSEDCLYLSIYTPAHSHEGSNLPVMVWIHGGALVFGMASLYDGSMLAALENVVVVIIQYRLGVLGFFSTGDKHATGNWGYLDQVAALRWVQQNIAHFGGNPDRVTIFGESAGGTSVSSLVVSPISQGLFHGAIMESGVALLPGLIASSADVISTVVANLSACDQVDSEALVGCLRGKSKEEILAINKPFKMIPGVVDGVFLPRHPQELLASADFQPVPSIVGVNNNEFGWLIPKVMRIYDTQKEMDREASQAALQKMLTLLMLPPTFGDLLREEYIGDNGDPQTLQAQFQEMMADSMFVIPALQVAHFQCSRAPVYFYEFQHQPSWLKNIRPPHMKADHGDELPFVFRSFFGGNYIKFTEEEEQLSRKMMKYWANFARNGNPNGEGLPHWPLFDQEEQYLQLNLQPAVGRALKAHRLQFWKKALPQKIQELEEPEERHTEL
# Summary of the method: (§3)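 Purified human hCE2 (0.2 μg/mL) in 90 mM KH2PO4, 40 mM KCl, pH 7.3, preincubated 5 min at 37 °C. Reaction started with 1 μM substrate (0.1% DMSO final) and sampled every 5 min to 30 min, in triplicate. Quenched with ice-cold acetonitrile and quantified by LC-MS (SIM, m/z 555 Na adduct). Half-life = ln 2 / slope of ln % remaining versus time.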
# CE2 (cocaine esterase) [16] = target: T1, CE2 (cocaine esterase); assay: Drug metabolism assessed as human CE2-mediated compound hydrolysis by measuring compound half life at 1 uM incubated for 30 mins by LC-MS analysis; type: ADME; conditions: human CE2 enzyme; summary of the method: as §3
# Cocaine esterase = target: T2, Cocaine esterase (Homo sapiens, UniProt O00748); assay: Drug metabolism assessed as human CE2-mediated compound hydrolysis by measuring specific activity of enzyme per mg of protein at 1 uM incubated for 30 mins; type: ADME; conditions: 0.5 h; summary of the method: as §3
# T2 sequence (O00748 whole entry): T1 sequence (O00748 whole entry)
smiles,measurement,setting,value
C=C/C(C)=C\C[C@]1(C)[C@H](C)C[C@H](O)[C@@]23C(=C[C@H](OC(=O)CCC)C[C@@H]12)[C@@H](OC(=O)CCC)O[C@H]3OC(C)=O,"viability at 5 h, 1 µM",[1],98.9%
same,"viability at 5 h, 2 µM",[2],97.9%
same,Activity,Caco-2,Dose-dependent effect
same,"recovery at 10 min, 2 µM",[3],68.4%
same,"recovery at 1 h, 2 µM",[4],33.3%
same,"recovery at 2 h, 2 µM",[5],12%
same,"recovery at 10 min, 2 µM",[6],85.4%
same,"recovery at 1 h, 2 µM",[7],87.2%
same,"recovery at 2 h, 2 µM",[8],87.4%
same,"recovery at 10 min, 2 µM",[9],74.4%
same,"recovery at 1 h, 2 µM",[10],46.5%
same,"recovery at 2 h, 2 µM",[11],27.6%
same,"recovery at 10 min, 2 µM",[12],93.9%
same,"recovery at 1 h, 2 µM",[13],89.3%
same,"recovery at 2 h, 2 µM",[14],92.9%
same,"metabolised at 0.5 h, 1 µM",CE2 (cocaine esterase) [15],30%
same,half-life at 1 µM,CE2 (cocaine esterase) [16],49.5 min
same,Drug metabolism,Cocaine esterase,55.8 pmol/min
